Measurements from ChEMBL document CHEMBL3352192, “Evaluation of lignans from Heliopsis helianthoides var. scabra for their potential antimetastatic effects in the brain” (J Nat Prod, 2014).
The source made the active and inactive calls. The calls are words filed in the database; no cut-off is given here.

What was measured:
[1] = test system: A2058; assay: Inhibition of migration of human A2058 cells assessed as elongated shape and longer protrusion at 5 uM by phase contrast microscopy; assay type: functional, cell-based
How it was run: (§1)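 A2058 melanoma cells were treated 2 h with 5 μM compound. They were fixed in 4% HCHO, permeabilized with acetone at −20 °C for 10 min, blocked, and stained with Alexa488-phalloidin. Actin cytoskeleton and cell shape were examined by epifluorescence microscopy, with phase contrast images also taken.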

[2] = test system: A2058; assay: Inhibition of adhesion of human A2058 cells to endothelial cells at 2 uM pretreated for 3 hrs before adhesion and during adhesion; assay type: functional, cell-based
How it was run: (§2)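 Confluent hCMEC/D3 monolayers and A2058 cells were each pretreated 3 h with compound. Melanoma cells were labelled with Oregon Green 488 diacetate succinimidyl ester and added to the endothelium (10^5 or 5×10^4 cells/well) in serum-free medium containing the same compound for 80 min. After washing and EtOH−AcOH fixation, attached cells were imaged and counted. Results are % of control, means ± SD, n = 3.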

[3] = test system: A2058; assay: Inhibition of adhesion of human A2058 cells to endothelial cells at 10 uM pretreated for 3 hrs before adhesion and during adhesion; assay type: functional, cell-based; how it was run: as §2
[4] = test system: hCMEC/D3; assay: Inhibition of migration of human CMEC/D3 cells after 24 hrs by wound-healing assay; assay type: functional, cell-based
How it was run: (§3)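 hCMEC/D3 cells on rat-tail collagen were grown to 100% confluency, scratched with a pipet tip, and washed with PBS. They were then treated in Leibovitz medium + 5% FBS and imaged by phase contrast for 24 h at 37 °C (10× objective). Migration is given as % of control over 24 h; means ± SD, n = 4.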

[5] = test system: hCMEC/D3; assay: Inhibition of migration of human CMEC/D3 cells at 10 uM after 24 hrs by wound-healing assay; assay type: functional, cell-based; how it was run: as §3
[6] = test system: A2058; assay: Inhibition of adhesion of human A2058 cells to endothelial cells at 2 uM pretreated to endothelial cells for 3 hrs before adhesion; assay type: functional, cell-based
How it was run: (§4)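 Cell-type pretreatment adhesion: either hCMEC/D3 monolayers (2 μM) or A2058 cells (5 μM) were pretreated 3 h. Labelled melanoma cells were then allowed to attach for 80 min in serum-free medium without compound. Fixed, imaged and counted; % of untreated control, means ± SD, n = 3.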

[7] = test system: A2058; assay: Cytotoxicity against human A2058 cells at 1 to 10 uM after 8 hrs by EZ4U assay; assay type: functional, cell-based
How it was run: (§5)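 Confluent A2058, hCMEC/D3 and primary rat brain endothelial cells exposed 8 h to 10, 5, 2.5 or 1.25 μM compound. Media: serum-free MEM (A2058), serum-free EBM-2 (D3), DMEM/F12 + 5% PDS (RBEC). DMSO 0.1% (v/v) in all wells, vehicle controls. EZ4U mitochondrial dehydrogenase read-out after 45 min, OD 450 nm.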

[8] = test system: A2058; assay: Inhibition of adhesion of human A2058 cells to endothelial cells at 5 uM pretreated for 3 hrs before adhesion; assay type: functional, cell-based; how it was run: as §4
[9] = test system: A2058; assay: Inhibition of migration of human A2058 cells assessed as elongated shape with actin-rich protrusion at 5 uM using Alexa-488-labeled phalloidin by microscopy; assay type: functional, cell-based; how it was run: as §1
[10] = Cytotoxicity against RBEC at 1 to 10 uM after 8 hrs by EZ4U assay; settings: rat; how it was run: as §5
[11] = organism: Rattus norvegicus; assay: Increase in integrity of RBEC at 5 uM after 2 hrs by ZO-1 staining method; assay type: functional
How it was run: (§6)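 Confluent RBECs or hCMEC/D3 cells, 2 h compound exposure (0.1% DMSO vehicle), then fixed in EtOH−AcOH 95:5 at −20 °C. Blocked with 3% BSA, rabbit anti-ZO-1 overnight, Cy3 goat anti-rabbit, Hoechst 33342 nuclei. Tight-junction staining at cell–cell contacts assessed by epifluorescence microscopy.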

[12] = organism: Rattus norvegicus; assay: Increase in transendothelial electrical resistance in RBEC at 5 uM after 2 hrs relative to control; assay type: functional
How it was run: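 Primary RBECs from 2-week-old rats were grown on collagen/fibronectin-coated Transwell filters. After confluence they got 550 nM hydrocortisone, 250 μM CPT-cAMP and 17.5 μM RO-201724, with astrocyte-conditioned medium. Once TEER plateaued (120−140 Ω·cm2), compound was added (0.1% DMSO) and TEER was followed automatically for 2 h. Expressed as % of untreated RBECs at 2 h; means ± SD, n = 3.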

[13] = test system: hCMEC/D3; assay: Cytotoxicity against human CMEC/D3 cells at 1 to 10 uM after 8 hrs by EZ4U assay; assay type: functional, cell-based; how it was run: as §5
[14] = test system: A2058; assay: Inhibition of migration of human A2058 cells assessed as cells with stress fibers at 5 uM using Alexa-488-labeled phalloidin by microscopy; assay type: functional, cell-based; how it was run: as §1
[15] = test system: hCMEC/D3; assay: Increase in integrity of human CMEC/D3 cells at 2 uM after 2 hrs by ZO-1 staining method; assay type: functional, cell-based; how it was run: as §6
[16] = test system: A2058; assay: Inhibition of migration of human A2058 cells assessed as filopodia at 5 uM using Alexa-488-labeled phalloidin by microscopy; assay type: functional, cell-based; how it was run: as §1
[17] = test system: A2058; assay: Inhibition of migration of human A2058 cells assessed as expanded cells without large filopodia at 5 uM using Alexa-488-labeled phalloidin by microscopy; assay type: functional, cell-based; how it was run: as §1
[18] = test system: A2058; assay: Inhibition of migration of human A2058 cells at 10 uM by wound-healing assay; assay type: functional, cell-based
How it was run: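 A2058 confluent monolayer was scratched, and wound closure was tracked for 24 h at 2, 5 or 10 μM by phase contrast microscopy (10× objective). Migration is expressed as % of control cells migrated over 24 h; means ± SD, n = 4, ANOVA with Bonferroni.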

Structure (SMILES) | inhibition [1] | inhibition [2] | inhibition [3] | inhibition [4] | inhibition [5] | inhibition [6] | Activity [7] | inhibition [8] | inhibition [9] | Activity [10] | Activity [11] | Activity [12] | Activity [13] | inhibition [14] | Activity [15] | inhibition [16] | inhibition [17] | inhibition [18]
O=C1OCc2c1cc1ccc3c(c1c2-c1ccc2c(c1)OCO2)OCO3 [HELIOXANTHIN] | Active | Active | Active | Dose-dependent effect | Active | Active | inactive | inactive | Active | Non-toxic | Active | 15% | inactive | Active | Active | Active | – | –
COC/C=C/c1cc(OC)c2oc(-c3ccc4c(c3)OCO4)cc2c1 | – | inactive | – | – | – | – | inactive | – | – | Non-toxic | – | – | inactive | – | – | – | – | –
CC(=O)O[C@H](c1ccc2c(c1)OCO2)[C@H]1C(=O)OC[C@@H]1Cc1ccc2c(c1)OCO2 | – | inactive | – | – | – | – | inactive | – | – | Non-toxic | – | – | inactive | – | – | – | – | –
COC(=O)[C@H](Cc1ccc2c(c1)OCO2)[C@@H](Cc1ccc2c(c1)OCO2)C(=O)OC | – | inactive | – | – | – | – | inactive | – | – | Non-toxic | – | – | inactive | – | – | – | – | –
COC(=O)/C(=C/c1ccc2c(c1)OCO2)C(Cc1ccc2c(c1)OCO2)C(=O)OC (stereo not given) | Active | inactive | Active | Dose-dependent effect | Active | – | inactive | – | – | Non-toxic | Active | Active | inactive | – | Active | – | Active | Active
COCCCc1cc(OC)c2oc(-c3ccc4c(c3)OCO4)cc2c1 | – | inactive | – | – | – | – | inactive | – | – | Non-toxic | – | – | inactive | – | – | – | – | –
